Measurements published in ChEMBL document CHEMBL1144245, “Discovery of 4-aryl-2-oxo-2H-chromenes as a new series of apoptosis inducers using a cell- and caspase-based high-throughput screening assay” (Bioorg Med Chem Lett, 2008).

Experiments:
SNU-398 [1] = assay: Induction of apoptosis in human SNU398 cells assessed as caspase 3 activation by HTS assay; type: functional, cell-based
T47D [2] = assay: Growth inhibition of human T47D cells; type: functional
Summary of the method: (§1)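 Growth inhibition assay in T47D, HCT116 and SNU398 cells, run in 96-well format. GI50 reported as mean ± SEM of three or more experiments.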

T47D [3] = assay: Induction of apoptosis in human T47D cells assessed as caspase 3 activation by HTS assay; type: functional, cell-based
[4] = Growth inhibition of human HCT 116 cells; type: functional; summary of the method: as §1
SNU-398 [5] = assay: Growth inhibition of human SNU398 cells; type: functional; summary of the method: as §1
HCT-116 = assay: Induction of apoptosis in human HCT 116 cells assessed as caspase 3 activation by HTS assay; type: functional, cell-based

Row | Structure (SMILES) | EC50 (SNU-398 [1]) | GI50 (T47D [2]) | EC50 (T47D [3]) | GI50 [4] | GI50 (SNU-398 [5]) | EC50 (HCT-116)
1 | COc1cc(-c2c(C#N)c(=O)oc3cc(N)ccc23)cc(Br)c1OC | 490 nM | 630 nM | 820 nM | 630 nM | 440 nM | 990 nM
2 | COc1cc(-c2c(C#N)c(=O)oc3c2ccc2c3ccn2C)cc(Br)c1OC | 6 nM | 0.7 nM | 13 nM | 0.9 nM | 0.3 nM | 10 nM
3 | COc1cccc(-c2c(C#N)c(=O)oc3c2ccc2c3ccn2C)c1 | 17 nM | – | 43 nM | – | – | 20 nM
4 | COc1cc(-c2c(C#N)c(=O)oc3c2ccc2c3ccn2C)cc2c1OCO2 | 17 nM | 25 nM | 27 nM | 26 nM | 7.9 nM | 27 nM
5 | COc1cccc(-c2c(C#N)c(=O)oc3cc(OC)ccc23)c1 | 29 nM | – | 53 nM | – | – | 59 nM
6 | Cc1cncc(-c2c(C#N)c(=O)oc3c2ccc2c3ccn2C)c1 | 14 nM | – | 19 nM | – | – | 16 nM
7 | Cn1ccc2c3oc(=O)c(C#N)c(-c4cccc([N+](=O)[O-])c4)c3ccc21 | 9.5 nM | – | 43 nM | – | – | 13 nM
8 | COc1ccc2c(-c3cc(Br)c(OC)c(OC)c3)c(C#N)c(=O)oc2c1 | 26 nM | – | 42 nM | – | – | 41 nM
9 | COc1cc(OC)cc(-c2c(C#N)c(=O)oc3cc(OC)ccc23)c1 | 15 nM | – | 17 nM | – | – | 18 nM
10 | COc1cc(OC)cc(-c2c(C#N)c(=O)oc3c2ccc2c3ccn2C)c1 | 13 nM | – | 24 nM | – | – | 20 nM
11 | COc1cc(-c2c(C#N)c(=O)oc3cc(N(C)C)ccc23)cc(Br)c1OC | 260 nM | 620 nM | 280 nM | 460 nM | 150 nM | 400 nM
12 | COc1cc(-c2c(C#N)c(=O)oc3cc(Cl)ccc23)cc(Br)c1OC | 5500 nM | – | 6900 nM | – | – | 9400 nM
13 | COc1cc(C2C(C#N)=C(N)Oc3cc(N(C)C)ccc32)cc2c1OCO2 (stereo not given) | – | – | 73 nM | – | – | –
14 | COc1cc(-c2c(C#N)c(=O)oc3c2ccc2cnccc23)cc(Br)c1OC | 2500 nM | – | 3000 nM | – | – | 4800 nM
15 | Cn1ccc2c3oc(=O)c(C#N)c(-c4cccc(Br)c4)c3ccc21 | 9.6 nM | – | 24 nM | – | – | 14 nM
